From ChEMBL document CHEMBL1135464, “3-Aryl-2-quinolone derivatives: synthesis and characterization of in vitro and in vivo antitumor effects with emphasis on a new therapeutical target connected with cell migration” (J Med Chem, 2002)

What was measured:
PC-3 = assay: Cytotoxicity against prostate cell line PC-3 using MTT colorimetric assay; type: functional, cell-based; details: Homo sapiens
In short: (§1)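 Human tumour lines from ATCC were grown at 37 °C in sealed dishes in MEM with 5% FCS. Cells were seeded at 40000 cells/mL in 96-well plates and left 24 h to plate. Each drug was then tested at six concentrations from 10^-5 to 10^-9 M. Growth was read by colorimetric MTT assay.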

A549 = assay: Cytotoxicity against A549 nonsmall lung cell line using MTT colorimetric assay; type: functional, cell-based; details: Homo sapiens; in short: as §1
J82 = assay: Cytotoxicity against J82 bladder cell lines using MTT colorimetric assay; type: functional, cell-based; details: Homo sapiens; in short: as §1
HCT-15 = assay: Cytotoxicity against HCT-15 colon cell line using MTT colorimetric assay; type: functional, cell-based; details: Homo sapiens; in short: as §1
A-427 = assay: Cytotoxicity against A-427 nonsmall lung cell line using MTT colorimetric assay; type: functional, cell-based; details: Homo sapiens; in short: as §1
T47D = assay: Cytotoxicity against Breast cancer cell line T-47D using MTT colorimetric assay; type: functional, cell-based; details: Homo sapiens; in short: as §1
U-87 MG = assay: Cytotoxicity against U-87 MG glioblastomas using MTT colorimetric assay; type: functional, cell-based, U-87MG ATCC; details: Homo sapiens; in short: as §1
U373 MG = assay: Cytotoxicity against U-373 MG glioblastomas using MTT colorimetric assay; type: functional, cell-based, U-373MG ATCC; details: Homo sapiens; in short: as §1
MCF7 = assay: Cytotoxicity against Breast cancer cell line MCF-7 using MTT colorimetric assay; type: functional, cell-based; details: Homo sapiens; in short: as §1
[1] = Evaluated in vivo for maximum tolerated dose and found to be nontoxic; type: ADME, organism-based
LoVo = assay: Cytotoxicity measured on LoVo colon cell line using MTT colorimetric assay; type: functional, cell-based; details: Homo sapiens; in short: as §1
T-24 = assay: Cytotoxicity against T24 bladder cell lines using MTT colorimetric assay; type: functional, cell-based; details: Homo sapiens; in short: as §1
A 172 = assay: Cytotoxicity against A-172 glioblastomas using MTT colorimetric assay; type: functional, cell-based; details: Homo sapiens; in short: as §1

**Q.** Which IC50 (PC-3) does the source give for `COc1ccc(-c2cc3c(OC)cc(OC)c4c3n(c2=O)CCC4=O)cc1` here?
**A.** > 10 µM

**Q.** And the IC50 (A549)?
**A.** > 10 µM

**Q.** And the IC50 (J82)?
**A.** > 10 µM

**Q.** What about the IC50 (HCT-15) of the same molecule?
**A.** > 10 µM

**Q.** What about the IC50 (A-427) of the same molecule?
**A.** > 10 µM

**Q.** And the IC50 (T47D)?
**A.** > 10 µM

**Q.** And the IC50 (U-87 MG)?
**A.** > 10 µM

**Q.** And the IC50 (U373 MG)?
**A.** > 10 µM

**Q.** What about the IC50 (MCF7) of the same molecule?
**A.** > 10 µM

**Q.** And the MTD [1]?
**A.** 160 mg/kg

**Q.** And the IC50 (LoVo)?
**A.** > 10 µM

**Q.** What about the IC50 (T-24) of the same molecule?
**A.** > 10 µM

**Q.** And the IC50 (A 172)?
**A.** > 10 µM

**Q.** Which IC50 (PC-3) does the source give for `COc1ccc(-c2cc3c(OC)cc(OC)cc3n(CC#N)c2=O)cc1` here?
**A.** > 10 µM

**Q.** What about the IC50 (A549) of the same molecule?
**A.** > 10 µM

**Q.** And the IC50 (J82)?
**A.** > 10 µM

**Q.** And the IC50 (HCT-15)?
**A.** > 10 µM

**Q.** What about the IC50 (A-427) of the same molecule?
**A.** > 10 µM

**Q.** What about the IC50 (T47D) of the same molecule?
**A.** > 10 µM

**Q.** And the IC50 (U-87 MG)?
**A.** > 10 µM

**Q.** And the IC50 (U373 MG)?
**A.** > 10 µM

**Q.** What about the IC50 (MCF7) of the same molecule?
**A.** > 10 µM

**Q.** And the MTD [1]?
**A.** 160 mg/kg

**Q.** And the IC50 (LoVo)?
**A.** > 10 µM

**Q.** And the IC50 (T-24)?
**A.** > 10 µM

**Q.** What about the IC50 (A 172) of the same molecule?
**A.** > 10 µM

**Q.** With `COc1cc(OC)c2cc(-c3ccc(O)cc3)c(O)nc2c1` as the molecule, how does the IC50 (PC-3) read?
**A.** > 10 µM

**Q.** What about the IC50 (A549) of the same molecule?
**A.** > 10 µM

**Q.** And the IC50 (J82)?
**A.** > 10 µM

**Q.** And the IC50 (HCT-15)?
**A.** > 10 µM

**Q.** What about the IC50 (A-427) of the same molecule?
**A.** > 10 µM

**Q.** And the IC50 (T47D)?
**A.** > 10 µM

**Q.** And the IC50 (U-87 MG)?
**A.** > 10 µM

**Q.** What about the IC50 (U373 MG) of the same molecule?
**A.** > 10 µM

**Q.** And the IC50 (MCF7)?
**A.** > 10 µM

**Q.** What about the MTD [1] of the same molecule?
**A.** 160 mg/kg

**Q.** And the IC50 (LoVo)?
**A.** > 10 µM

**Q.** What about the IC50 (T-24) of the same molecule?
**A.** > 10 µM

**Q.** What about the IC50 (A 172) of the same molecule?
**A.** > 10 µM

**Q.** With `COc1ccc(-c2cc3c(OC)cc(OC)cc3n(C)c2=O)cc1` as the molecule, how does the IC50 (PC-3) read?
**A.** > 10 µM

**Q.** And the IC50 (A549)?
**A.** > 10 µM

**Q.** And the IC50 (J82)?
**A.** > 10 µM

**Q.** What about the IC50 (HCT-15) of the same molecule?
**A.** > 10 µM

**Q.** And the IC50 (A-427)?
**A.** > 10 µM

**Q.** What about the IC50 (T47D) of the same molecule?
**A.** > 10 µM

**Q.** What about the IC50 (U-87 MG) of the same molecule?
**A.** > 10 µM

**Q.** What about the IC50 (U373 MG) of the same molecule?
**A.** > 10 µM

**Q.** And the IC50 (MCF7)?
**A.** > 10 µM

**Q.** What about the MTD [1] of the same molecule?
**A.** 160 mg/kg

**Q.** And the IC50 (LoVo)?
**A.** > 10 µM

**Q.** What about the IC50 (T-24) of the same molecule?
**A.** > 10 µM

**Q.** Which results are given for `COc1ccc(-c2cc3c(OC)cc(OC)cc3n(CCCC#N)c2=O)cc1`?
**A.** IC50 (PC-3): > 10 µM; IC50 (A549): > 10 µM; IC50 (J82): > 10 µM; IC50 (HCT-15): > 10 µM; IC50 (A-427): > 10 µM; IC50 (T47D): > 10 µM; IC50 (U-87 MG): > 10 µM; IC50 (U373 MG): > 10 µM; IC50 (MCF7): > 10 µM; MTD [1]: 160 mg/kg; IC50 (LoVo): > 10 µM; IC50 (T-24): > 10 µM; IC50 (A 172): > 10 µM

**Q.** Which results are given for `CCN(CC)C(=O)CCn1c(=O)c(-c2ccc(OC)cc2)cc2c(OC)cc(OC)cc21`?
**A.** IC50 (PC-3): > 10 µM; IC50 (A549): > 10 µM; IC50 (J82): > 10 µM; IC50 (HCT-15): > 10 µM; IC50 (A-427): > 10 µM; IC50 (T47D): > 10 µM; IC50 (U-87 MG): > 10 µM; IC50 (U373 MG): > 10 µM; IC50 (MCF7): > 10 µM; MTD [1]: 160 mg/kg; IC50 (LoVo): > 10 µM; IC50 (T-24): > 10 µM; IC50 (A 172): > 10 µM

**Q.** With `COc1cc(OC)c2cc(-c3ccccc3)c(O)nc2c1` as the molecule, how does the IC50 (PC-3) read?
**A.** > 10 µM

**Q.** And the IC50 (A549)?
**A.** > 10 µM

**Q.** What about the IC50 (J82) of the same molecule?
**A.** > 10 µM

**Q.** And the IC50 (HCT-15)?
**A.** > 10 µM

**Q.** What about the IC50 (A-427) of the same molecule?
**A.** > 10 µM

**Q.** And the IC50 (T47D)?
**A.** > 10 µM

**Q.** And the IC50 (U-87 MG)?
**A.** > 10 µM

**Q.** And the IC50 (U373 MG)?
**A.** > 10 µM

**Q.** And the IC50 (MCF7)?
**A.** > 10 µM

**Q.** What about the MTD [1] of the same molecule?
**A.** 160 mg/kg

**Q.** What about the IC50 (LoVo) of the same molecule?
**A.** > 10 µM

**Q.** What about the IC50 (T-24) of the same molecule?
**A.** > 10 µM

**Q.** What about the IC50 (A 172) of the same molecule?
**A.** > 10 µM

**Q.** What does the source list for `COc1cc(OC)c2cc(-c3ccc(OC(C)=O)cc3)c(=O)n(C)c2c1`?
**A.** IC50 (PC-3): > 10 µM; IC50 (A549): > 10 µM; IC50 (J82): > 10 µM; IC50 (HCT-15): > 10 µM; IC50 (A-427): > 10 µM; IC50 (T47D): > 10 µM; IC50 (U-87 MG): > 10 µM; IC50 (U373 MG): > 10 µM; IC50 (MCF7): > 10 µM; MTD [1]: 160 mg/kg; IC50 (LoVo): > 10 µM; IC50 (T-24): > 10 µM; IC50 (A 172): > 10 µM

**Q.** What does the source list for `COc1ccc(-c2cc3c(OC)cc(OC)cc3n(CC(=O)OCc3ccccc3)c2=O)cc1`?
**A.** IC50 (PC-3): > 10 µM; IC50 (A549): > 10 µM; IC50 (J82): > 10 µM; IC50 (HCT-15): > 10 µM; IC50 (A-427): > 10 µM; IC50 (T47D): > 10 µM; IC50 (U-87 MG): > 10 µM; IC50 (U373 MG): > 10 µM; IC50 (MCF7): > 10 µM; MTD [1]: 160 mg/kg; IC50 (LoVo): > 10 µM; IC50 (T-24): > 10 µM; IC50 (A 172): > 10 µM

**Q.** Which results are given for `COc1cccc2cc(-c3ccccc3)c(O)nc12`?
**A.** IC50 (PC-3): > 10 µM; IC50 (A549): > 10 µM; IC50 (J82): > 10 µM; IC50 (HCT-15): > 10 µM; IC50 (A-427): > 10 µM; IC50 (T47D): > 10 µM; IC50 (U-87 MG): > 10 µM; IC50 (U373 MG): > 10 µM; IC50 (MCF7): > 10 µM; MTD [1]: 160 mg/kg; IC50 (LoVo): > 10 µM; IC50 (T-24): > 10 µM; IC50 (A 172): > 10 µM

**Q.** Which IC50 (PC-3) does the source give for `COc1ccc(-c2cc3c(OC)cc(OC)cc3n(C)c2=S)cc1` here?
**A.** > 10 µM

**Q.** What about the IC50 (A549) of the same molecule?
**A.** > 10 µM

**Q.** What about the IC50 (J82) of the same molecule?
**A.** > 10 µM

**Q.** And the IC50 (HCT-15)?
**A.** > 10 µM

**Q.** What about the IC50 (A-427) of the same molecule?
**A.** > 10 µM

**Q.** And the IC50 (T47D)?
**A.** > 10 µM

**Q.** What about the IC50 (U-87 MG) of the same molecule?
**A.** > 10 µM

**Q.** And the IC50 (U373 MG)?
**A.** > 10 µM

**Q.** What about the IC50 (MCF7) of the same molecule?
**A.** > 10 µM

**Q.** What about the MTD [1] of the same molecule?
**A.** 160 mg/kg

**Q.** And the IC50 (LoVo)?
**A.** > 10 µM

**Q.** What about the IC50 (T-24) of the same molecule?
**A.** > 10 µM

**Q.** And the IC50 (A 172)?
**A.** > 10 µM

**Q.** What does the source list for `COc1cc(OC)c2cc(-c3ccc(OCc4ccccc4)cc3)c(O)nc2c1`?
**A.** IC50 (PC-3): > 10 µM; IC50 (A549): > 10 µM; IC50 (J82): > 10 µM; IC50 (HCT-15): > 10 µM; IC50 (A-427): > 10 µM; IC50 (T47D): > 10 µM; IC50 (U-87 MG): > 10 µM; IC50 (U373 MG): > 10 µM; IC50 (MCF7): > 10 µM; MTD [1]: 160 mg/kg; IC50 (LoVo): > 10 µM; IC50 (T-24): > 10 µM; IC50 (A 172): > 10 µM
